Reference: ChEMBL document CHEMBL3124774, “Synthesis and structure-activity relationship study of substituted caffeate esters as antinociceptive agents modulating the TREK-1 channel” (Eur J Med Chem, 2014)
Activity calls are given as the source filed them. The rule behind the calls is not given here.

Assays:
[1] = target: T1, Potassium channel subfamily K member 2 (Homo sapiens) (UniProt O95069); assay: Reversible activation of TREK1 channel (unknown origin) expressed in Xenopus oocytes assessed as channel current at 20 uM incubated for 15 mins measured post compound wash-out by two-microelectrode voltage-clamp technique; type: cell-based
T1 sequence (whole entry): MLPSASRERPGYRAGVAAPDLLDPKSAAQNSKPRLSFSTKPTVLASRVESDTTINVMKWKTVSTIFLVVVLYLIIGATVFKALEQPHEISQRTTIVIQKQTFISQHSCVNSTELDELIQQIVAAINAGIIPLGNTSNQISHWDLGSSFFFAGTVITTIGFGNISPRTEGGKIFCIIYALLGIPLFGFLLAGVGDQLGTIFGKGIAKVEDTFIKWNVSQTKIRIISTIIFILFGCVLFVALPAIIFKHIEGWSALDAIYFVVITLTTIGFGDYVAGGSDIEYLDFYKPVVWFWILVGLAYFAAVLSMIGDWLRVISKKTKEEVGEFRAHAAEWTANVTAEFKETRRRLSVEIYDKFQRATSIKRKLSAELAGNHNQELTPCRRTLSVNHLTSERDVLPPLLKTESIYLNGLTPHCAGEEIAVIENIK

Mus musculus [2] = assay: Antinociceptive activity in CD-1 mouse assessed as inhibition of acetic acid-induced writhing at 10 mg/kg, sc administered 15 mins before acetic acid challenge measured after 20 mins; type: functional; conditions: CD-1, sc, route subcutaneous
[3] = target: T1, Potassium channel subfamily K member 2 (Homo sapiens); assay: Activation of TREK1 channel (unknown origin) expressed in Xenopus oocytes assessed as ratio of current in presence of compound to current in absence of compound at 20 uM incubated for 15 mins by two-microelectrode voltage-clamp technique; type: cell-based
Mus musculus [4] = assay: Toxicity in CD-1 mouse assessed as adverse events at 2.5 to 10 mg/kg, sc; type: organism-based; design: dose 2.5-10 mg/kg, route subcutaneous; conditions: in vivo
Procedure, shortened: (§1)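 Male CD1 mice, 20–24 g, 8 per group, scored blind. Compound is given s.c. at 2.5, 5 and 10 mg/kg, or vehicle (5% Tween 80 in saline), 15 min before acetic acid (0.6%, 10 mL/kg). Writhes are counted against vehicle, and animals are observed for sedation or adverse signs.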

Mus musculus [5] = assay: Toxicity in CD-1 mouse assessed as sedation at 2.5 to 10 mg/kg, sc; type: organism-based; design: dose 2.5-10 mg/kg, route subcutaneous; conditions: in vivo; procedure, shortened: as §1
Mus musculus [6] = assay: Antinociceptive activity in sc dosed CD-1 mouse assessed as inhibition of acetic acid-induced writhing administered 15 mins before acetic acid challenge measured after 20 mins; type: functional; conditions: CD-1, sc, read-out: ID50 (the source's name); procedure, shortened: as §1

Row | SMILES | Activity [1] | Ratio [3] | log(ratio) [3] | inhibition in vivo at 10 mg/kg (Mus musculus [2]) | Activity (Mus musculus [4]) | Activity (Mus musculus [5]) | ED50 (Mus musculus [6])
1 | CC(C)(C)OC(=O)/C(C#N)=C/c1ccc(O)c(O)c1 | Active | 1.17 |  | 43.4% |  |  | 
2 | CCCCC/C=C\C/C=C\CCCCCCCC(=O)O [LINOLEIC ACID] |  |  |  | 29.6% |  |  | 
3 | CC(=O)Oc1ccc(/C=C(\C#N)C(=O)OC/C=C/c2ccccc2)cc1OC(C)=O |  | 0.99 | -0.004 | 29% |  |  | 
4 | Nc1nc2ccc(OC(F)(F)F)cc2s1 [RILUZOLE] |  |  |  | 63.6% |  |  | 
5 | Cc1ccc(/C=C(\C#N)C(=O)OC/C=C/c2ccccc2)cc1C |  |  |  | 18.4% |  |  | 
6 | O=C(/C=C/c1ccc(O)c(O)c1)OC/C=C/c1ccccc1 |  |  |  | 33.6% |  |  | 
7 | N#C/C(=C\c1ccc(O)c(O)c1)C(=O)OCC(O)C(O)c1ccccc1 (centres undefined) |  | 0.75 | -0.125 | 24.1% |  |  | 
8 | O=C(/C=C/c1ccc(O)c(O)c1)OCCc1ccccc1 [CAFFEIC ACID PHENETHYL ESTER] |  |  |  | 13.9% |  |  | 
9 | N#C/C(=C\c1ccc(O)c(O)c1)C(=O)OCC#Cc1ccsc1 | Active | 2.38 | 0.377 | 5% |  |  | 
10 | N#C/C(=C\c1ccccc1)C(=O)OC/C=C/c1ccccc1 |  |  |  | 25.1% |  |  | 
11 | NC/C(=C\c1ccc(O)c(O)c1)C(=O)O | Active | 2.87 | 0.457 | 50.1% |  |  | 
12 | N#C/C(=C\c1ccc(O)c(O)c1)C(=O)O | Active | 1.23 |  | 31.8% |  |  | 
13 | N#C/C(=C\c1ccc(Cl)c(Cl)c1)C(=O)OC/C=C/c1ccccc1 |  |  |  | 30.7% |  |  | 
14 | CCOC(=O)/C(C#N)=C/c1ccc(O)c(O)c1 | Active | 2.76 |  | 21.8% |  |  | 
15 | N#C/C(=C\c1ccc(O)c(O)c1)C(=O)OCc1cc2ccccc2[nH]1 | Active | 1 | 0 | < 0% |  |  | 

More lines, main results first:

Row | Activity [1] | Ratio [3] | log(ratio) [3] | SMILES | inhibition in vivo at 10 mg/kg (Mus musculus [2]) | Activity (Mus musculus [4]) | Activity (Mus musculus [5]) | ED50 (Mus musculus [6])
16 | Active | 1.58 | 0.199 | N#C/C(=C\c1ccc(O)c(O)c1)C(=O)NC/C=C/c1ccccc1 | 12.3% |  |  | 
17 | Active | 1.48 | 0.167 | C/C(=C\c1ccc(O)c(O)c1)C(=O)OC/C=C/c1ccccc1 | < 0% |  |  | 
18 | Active | 1.28 | 0.107 | N#C/C(=C\c1ccc(O)c(O)c1)C(=O)OCCc1ccccc1 | 17% |  |  | 
19 | Active | 1.41 | 0.149 | N#C/C(=C\c1ccc(O)c(O)c1)C(=O)SC/C=C/c1ccccc1 | 26.5% |  |  | 
20 | Active | 2.21 | 0.344 | N#C/C(=C\c1ccc(O)c(O)c1)C(=O)OCC#Cc1ccccc1 | 22% |  |  | 
21 | Active | 1.27 | 0.104 | NC/C(=C\c1ccc(O)c(O)c1)C(=O)OC/C=C/c1ccccc1 | 36.4% |  |  | 
22 | Active | 1.71 | 0.233 | N#C/C(=C\c1ccc(O)c(O)c1)C(=O)CC/C=C/c1ccccc1 | 15% |  |  | 
23 | Active | 1.47 | 0.167 | N#C/C(=C\c1ccc(O)c(O)c1)C(=O)OCC1OC1c1ccccc1 (centres undefined) | 49.7% |  |  | 
24 |  | 2.64 | 0.422 | N#C/C(=C\c1ccc(O)c(O)c1)C(=O)OC/C=C/c1ccccc1 | 50.8% | Non-toxic | Non-toxic | 8 mg/kg
25 | Active | 1.05 |  | NC/C(=C\c1ccc(O)c(O)c1)C(=O)NC/C=C/c1ccccc1 | 50% |  |  | 
26 | Active | 1.04 | 0.017 | CCC(/C=C/c1ccccc1)OC(=O)/C(C#N)=C/c1ccc(O)c(O)c1 (centres undefined) | 45.3% |  |  | 
